Experimental data published in ChEMBL document CHEMBL3745596, “Chlorophenoxy aminoalkyl derivatives as histamine H(3)R ligands and antiseizure agents” (Bioorg Med Chem, 2016).
The source made the active and inactive calls.

Experiments:
[1] = system: Rattus norvegicus; assay: Anticonvulsant activity in Sprague-Dawley rat assessed as protection against pilocarpine-induced convulsive status epilepticus at 65 mg/kg, ip; type: functional, organism-based
How it was run: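 Male Sprague Dawley rats (150–180 g) dosed ip, pilocarpine 50 mg/kg ip given; compound dosed immediately at first behavioral Stage 3 seizure or 30 min later. Number protected from Racine Stage 3 or greater seizures recorded.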

[2] = system: Mus musculus; assay: Anticonvulsant activity in CF1 albino mouse assessed as protection against subcutaneous pentetrazole-induced seizure at 30 mg/kg, ip after 4 hrs; type: functional, organism-based
How it was run: (§1)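 Male CF-1 mice, ip in 0.5% methylcellulose; pentetrazole at CD97 (85 mg/kg) injected subcutaneously in a loose fold of neck skin. Observed 30 min; absence of even a threshold seizure (single clonic spasm lasting at least 5 s) counted as protection. Scored protected/tested, or ED50.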

[3] = system: Mus musculus; assay: Protective index, ratio of TD50 for ip dosed CF1 albino mouse to ED50 for ip dosed CF1 albino mouse assessed as protection against maximal electroshock-induced seizure after 0.5 hrs; type: functional
How it was run: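 PI = TD50/ED50. Male CF-1 mice or male Sprague–Dawley rats given compound ip as 0.5% methylcellulose suspension. MES: 60 Hz corneal current, 50 mA mice or 150 mA rats, for […] after tetracaine eye drops; protection is abolition of hindlimb tonic extension.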

[4] = system: Mus musculus; assay: Neurotoxicity in CF1 albino mouse at 300 mg/kg, ip after 4 hrs by rotarod test; type: toxicity, organism-based; details: in vivo
How it was run: (§2)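 Rotarod neurotoxicity in male albino CF-1 mice dosed ip with compound suspended in 0.5% methylcellulose. Animal placed on a 1 inch diameter knurled plastic rod rotating at 6 rpm. Neurotoxicity scored when the animal falls off three times within 1 min. Readout is number of animals toxic/number tested at the stated time after dosing. TD50 with 95% confidence interval from the quantitative study.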

[5] = system: Mus musculus; assay: Anticonvulsant activity in CF1 albino mouse assessed as protection against maximal electroshock-induced seizure at 10 mg/kg, ip after 0.5 hrs; type: functional, organism-based
How it was run: (§3)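 Male CF-1 mice dosed ip as suspension in 0.5% methylcellulose. Corneal electrodes deliver 60 Hz alternating current, 50 mA for […], after a drop of 0.5% tetracaine HCl in 0.9% NaCl per eye. Protection means abolition of hindlimb tonic extension; scored as protected/tested, or ED50 with 95% confidence interval.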

[6] = system: Mus musculus; assay: Neurotoxicity in CF1 albino mouse at 50 mg/kg, ip after 2 hrs by rotarod test; type: toxicity, organism-based; details: in vivo; how it was run: as §2
[7] = system: Mus musculus; assay: Neurotoxicity in CF1 albino mouse at 30 mg/kg, ip after 4 hrs by rotarod test; type: toxicity, organism-based; details: in vivo; how it was run: as §2
[8] = system: Mus musculus; assay: Analgesic activity in mouse assessed as inhibition of formalin-induced paw licking behavior at 13 mg/kg, ip after 0.25 hrs; type: functional, organism-based
How it was run: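 Male albino mice, ip in 0.5% methylcellulose; 0.5% formalin injected sub-dermally into right hindpaw plantar surface 0.25 h after dosing. Paw licking observed for the first 2 min of each 5-min epoch up to 40 min after dosing; cumulative licking duration compared with vehicle-pretreated group, acute and inflammatory phases.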

[9] = system: Mus musculus; assay: Anticonvulsant activity in CF1 albino mouse assessed as protection against maximal electroshock-induced seizure at 3 mg/kg, ip after 0.5 hrs; type: functional, organism-based; how it was run: as §3
[10] = system: Mus musculus; assay: Neurotoxicity in CF1 albino mouse at 30 mg/kg, ip after 0.5 hrs by rotarod test; type: toxicity, organism-based; details: in vivo; how it was run: as §2
[11] = Neuroprotective activity in hippocampal slice (unknown origin) assessed as protection against NMDA-induced cell death using propidium iodide staining; type: functional; details: Hippocampus
How it was run: (§4)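 Organotypic hippocampal slice cultures exposed to NMDA or kainic acid alone or with compound; propidium iodide in all wells; PI fluorescence intensity of slices, proportional to cell death, compared with excitotoxin-only slices; qualitative.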

[12] = system: Mus musculus; assay: Anticonvulsant activity in CF1 albino mouse assessed as protection against 6 Hz-psychomotor-induced seizure at 50 mg/kg, ip after 4 hrs; type: functional, organism-based
How it was run: (§5)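 Male CF-1 mice, ip suspension in 0.5% methylcellulose. Corneal stimulation 0.2 ms monopolar rectangular pulses at 6 Hz, 32 mA for 3 s via constant-current device; mice without minimal clonic phase seizure counted protected. Groups of four; read at 0.25, 0.5, 1, 2, 4 h; result as protected/tested.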

[13] = system: Mus musculus; assay: Neurotoxicity in CF1 albino mouse at 25 mg/kg, ip after 0.25 to 4 hrs by rotarod test; type: toxicity, organism-based; details: in vivo; how it was run: as §2
[14] = system: Mus musculus; assay: Anticonvulsant activity in CF1 albino mouse assessed as protection against maximal electroshock-induced seizure at 30 mg/kg, ip after 0.5 hrs; type: functional, organism-based; how it was run: as §3
[15] = system: Rattus norvegicus; assay: Anticonvulsant activity in Sprague-Dawley rat assessed as protection against maximal electroshock-induced seizure at 30 mg/kg, po; type: functional
[16] = system: Mus musculus; assay: Anticonvulsant activity in CF1 albino mouse assessed as protection against 6 Hz-psychomotor-induced seizure at 25 mg/kg, ip after 0.25 to 4 hrs; type: functional, organism-based; how it was run: as §5
[17] = target: Histamine H3 receptor (Homo sapiens, UniProt Q9Y5N1); assay: Displacement of [3H]-Nalpha-methylhistamine from human recombinant histamine H3 receptor expressed in HEK293 cells after 90 mins; type: cell-based
Histamine H3 receptor, sequence (Q9Y5N1 whole entry): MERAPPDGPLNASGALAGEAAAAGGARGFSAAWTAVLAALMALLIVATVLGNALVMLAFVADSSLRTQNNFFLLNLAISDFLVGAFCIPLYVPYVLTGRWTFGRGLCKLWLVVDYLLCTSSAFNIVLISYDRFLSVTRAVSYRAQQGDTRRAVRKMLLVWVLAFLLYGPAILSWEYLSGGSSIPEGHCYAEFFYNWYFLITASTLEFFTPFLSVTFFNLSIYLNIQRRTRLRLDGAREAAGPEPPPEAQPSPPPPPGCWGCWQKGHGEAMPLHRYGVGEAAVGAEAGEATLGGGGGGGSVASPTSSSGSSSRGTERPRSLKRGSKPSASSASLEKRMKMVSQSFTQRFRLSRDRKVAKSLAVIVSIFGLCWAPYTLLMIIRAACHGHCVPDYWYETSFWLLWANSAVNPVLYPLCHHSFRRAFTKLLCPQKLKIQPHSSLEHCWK

[18] = Neuroprotective activity in hippocampal slice (unknown origin) assessed as protection against kainic acid-induced cell death using propidium iodide staining; type: functional; details: Hippocampus; how it was run: as §4
[19] = system: Mus musculus; assay: Neurotoxicity in CF1 albino mouse at 50 mg/kg, ip after 4 hrs by rotarod test; type: toxicity, organism-based; details: in vivo; how it was run: as §2
[20] = system: Mus musculus; assay: Anticonvulsant activity in ip dosed CF1 albino mouse assessed as protection against maximal electroshock-induced seizure after 0.5 hrs; type: functional; how it was run: as §3
[21] = system: Mus musculus; assay: Anticonvulsant activity in CF1 albino mouse assessed as protection against maximal electroshock-induced seizure at 30 mg/kg, ip after 4 hrs; type: functional, organism-based; how it was run: as §3
[22] = system: Mus musculus; assay: Neurotoxicity in ip dosed CF1 albino mouse after 0.25 hrs by rotarod test; type: toxicity, organism-based; details: in vivo
How it was run: as §2, with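 “dosing.” for “dosing. TD50 with 95% confidence interval from the quantitative study.”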

[23] = system: Mus musculus; assay: Anticonvulsant activity in CF1 albino mouse assessed as protection against 6 Hz-psychomotor-induced seizure at 50 mg/kg, ip after 1 hr; type: functional, organism-based; how it was run: as §5
[24] = system: Mus musculus; assay: Neurotoxicity in CF1 albino mouse assessed as death at 100 mg/kg, ip after 0.5 hrs by rotarod test; type: toxicity, organism-based; details: in vivo
How it was run: (§6)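 Male albino CF-1 mice dosed ip with compound suspended in 0.5% methylcellulose, then placed on a 1-inch knurled plastic rod turning at 6 rpm. A fall three times within 1 min counted as neurotoxicity. Observations were made at 0.5 h and 4 h after dosing. Result given as animals showing toxicity per animals tested, with the kind of toxicity recorded.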

[25] = system: Mus musculus; assay: Anticonvulsant activity in CF1 albino mouse assessed as protection against 6 Hz-psychomotor-induced seizure at 50 mg/kg, ip after 2 hrs; type: functional, organism-based; how it was run: as §5
[26] = system: Mus musculus; assay: Neurotoxicity in CF1 albino mouse at 3 mg/kg, ip after 0.5 hrs by rotarod test; type: toxicity, organism-based; details: in vivo; how it was run: as §2
[27] = system: Mus musculus; assay: Anticonvulsant activity in CF1 albino mouse assessed as protection against subcutaneous pentetrazole-induced seizure at 30 mg/kg, ip after 0.5 hrs; type: functional, organism-based; how it was run: as §1
[28] = system: Mus musculus; assay: Neurotoxicity in CF1 albino mouse at 100 mg/kg, ip after 4 hrs by rotarod test; type: toxicity, organism-based; details: in vivo; how it was run: as §2
[29] = system: Mus musculus; assay: Anticonvulsant activity in ip dosed CF1 albino mouse assessed as protection against subcutaneous pentetrazole-induced seizure after 0.5 hrs; type: functional; how it was run: as §1
[30] = system: Mus musculus; assay: Neurotoxicity in CF1 albino mouse assessed as death at 300 mg/kg, ip after 0.5 hrs by rotarod test; type: toxicity, organism-based; details: in vivo; how it was run: as §6
[31] = system: Mus musculus; assay: Neurotoxicity in CF1 albino mouse at 50 mg/kg, ip after 0.5 hrs by rotarod test; type: toxicity, organism-based; details: in vivo; how it was run: as §2
[32] = system: Mus musculus; assay: Neurotoxicity in CF1 albino mouse at 10 mg/kg, ip after 0.5 hrs by rotarod test; type: toxicity, organism-based; details: in vivo
How it was run: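 Rotarod neurotoxicity in male CF-1 mice dosed ip as 0.5% methylcellulose suspension: mouse placed on 1 inch knurled rod rotating at 6 rpm; toxicity when the animal falls off three times within 1 min, with other signs noted. Scored as toxic/tested at 0.5 h and 4 h.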

[33] = system: Mus musculus; assay: Anticonvulsant activity in CF1 albino mouse assessed as protection against maximal electroshock-induced seizure at 100 mg/kg, ip after 4 hrs; type: functional, organism-based; how it was run: as §3
[34] = system: Mus musculus; assay: Anticonvulsant activity in CF1 albino mouse assessed as protection against subcutaneous pentetrazole-induced seizure at 100 mg/kg, ip after 4 hrs; type: functional, organism-based; how it was run: as §1
[35] = system: Mus musculus; assay: Anticonvulsant activity in ip dosed CF1 albino mouse assessed as protection against subcutaneous pentetrazole-induced seizure after 0.25 hrs; type: functional; how it was run: as §1
[36] = system: Mus musculus; assay: Neurotoxicity in CF1 albino mouse assessed as death and loss of righting reflux at 300 mg/kg, ip after 0.5 hrs by rotarod test; type: toxicity, organism-based; details: in vivo; how it was run: as §6
[37] = system: Mus musculus; assay: Anticonvulsant activity in ip dosed CF1 albino mouse assessed as protection against maximal electroshock-induced seizure after 0.25 hrs; type: functional; how it was run: as §3
[38] = system: Mus musculus; assay: Protective index, ratio of TD50 for ip dosed CF1 albino mouse to ED50 for ip dosed CF1 albino mouse assessed as protection against maximal electroshock-induced seizure after 0.25 hrs; type: functional
[39] = system: Mus musculus; assay: Anticonvulsant activity in CF1 albino mouse assessed as protection against maximal electroshock-induced seizure at 100 mg/kg, ip after 0.5 hrs; type: functional, organism-based; how it was run: as §3
[40] = system: Mus musculus; assay: Anticonvulsant activity in CF1 albino mouse assessed as protection against 6 Hz-psychomotor-induced seizure at 100 mg/kg, ip after 0.5 to 1 hr; type: functional, organism-based; how it was run: as §5
[41] = system: Mus musculus; assay: Anticonvulsant activity in CF1 albino mouse assessed as protection against subcutaneous pentetrazole-induced seizure at 100 mg/kg, ip after 0.5 hrs; type: functional, organism-based; how it was run: as §1
[42] = system: Mus musculus; assay: Neurotoxicity in CF1 albino mouse at 100 mg/kg, ip after 0.25 to 2 hrs by rotarod test; type: toxicity, organism-based; details: in vivo; how it was run: as §2

| Structure (SMILES) | Activity [1] | Activity [2] | Activity [4] | Activity [5] | Activity [7] | Activity [9] | Activity [10] | Activity [11] | Activity [14] | Activity [15] [%] | Ki [17] [µM] | Activity [18] | Activity [21] | TD50 (median neurotoxic dose) [22] [mg/kg] | Activity [26] | Activity [27] | Activity [28] | Activity [32] | further results |
| --- | --- | --- | --- | --- | --- | --- | --- | --- | --- | --- | --- | --- | --- | --- | --- | --- | --- | --- | --- |
| CC1CCN(CCCCCCOc2ccc(Cl)cc2)CC1.O=C(O)C(=O)O | Active | inactive | Non-toxic | Active | Non-toxic | inactive | Non-toxic | inactive | Active | 25 | 0.189 | inactive | Active | 40.77 | Non-toxic | inactive | Non-toxic | Non-toxic | Ratio TD50/ED50 [3]: 3.1; Activity [6]: Non-toxic; Activity [8]: inactive; Activity [12]: inactive; Activity [13]: Toxic; Activity [16]: inactive; Activity [19]: Non-toxic; ED50 [20]: 13 mg/kg; Activity [23]: inactive; Activity [24]: Toxic; Activity [25]: inactive; ED50 [29]: > 30 mg/kg; Activity [30]: Toxic; Activity [31]: Non-toxic |
| CC1CCCN(CCCCCCOc2ccc(Cl)cc2)C1.O=C(O)C(=O)O (stereo not given) | Active | inactive | Non-toxic | inactive | Non-toxic | inactive | Non-toxic | inactive | Active | 25 | 0.205 | inactive | inactive | 50.4 | Non-toxic | inactive | Non-toxic | Non-toxic | Activity [33]: Active; Activity [34]: inactive; ED50 [35]: > 50 mg/kg; Activity [36]: Toxic; ED50 [37]: 16.8 mg/kg; Ratio TD50/ED50 [38]: 3; Activity [39]: Active; Activity [40]: inactive; Activity [41]: inactive; Activity [42]: Toxic |
